This is a sample that favours compounds with a hit; in the whole collection about 2.1% have one here.
BaF3 tox = parental Ba/F3 viability inhibition as JAK2V617F counter-screen. 1.1% of 220,000 active. inhibition, % at 5.6 µM. CellTiter-Glo ATP luminescence;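 active means inhibition above a per-campaign cutoff, the mean inhibition of all tested compounds plus 3 SD, cut at about 27% in these data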;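 further: 0% = DMSO wells and 100% = JAK Inhibitor I control wells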
KLF5 inh = kruppel-like factor 5 inhibition; inhibition, % at 5 µM; DLD-1 KLF5 promoter-luciferase reporter, luminescence; 0.23% of 290,000 active;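 active means inhibition above a per-plate limit of that plate's mean compound inhibition plus 3 SD, cut at about 60% in these data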;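 further: 0% = DMSO wells and 100% = LY294002 at 200 µM; higher means less KLF5 promoter-driven luciferase light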
b-catenin transl = alters nuclear translocation of beta-catenin in HeLa cells; immunofluorescence imaging; nuclear translocation activity, % at 5 µM; 0.3% of 190,000 active; AID 1665;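 active means nuclear translocation activity above 50% at 5 µM, with a well cell count of 50 or more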;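 further: per-cell ratio of nuclear to cytoplasmic median beta-catenin stain intensity; plate controls were DMSO negative control for no effect and GSK-3 inhibitor IX positive control for full effect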
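Read-out: Nuclear/cytoplasmic beta-catenin signal ratio, % activation | Assay system: Human HeLa cell line | Times: 24 h compound exposure at 37°C, 5% CO2 | Signal: Fluorescence imaging of beta-catenin antibody stain plus DAPI | Dosing: 5 µM primary, 0.02–20 µM confirmation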
IEC-6 cytotox = counter-screen for KLF5 inhibitors: cytotoxicity in IEC-6 cells; IEC-6 cytotoxicity, luminescence viability; inhibition, % at 5 µM; 0.78% of 290,000 active; in the data active means inhibition above about 22%;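 further: 0% = plate median of test compound wells and 100% = cytotoxic reference compound wells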
Ba/F3 V617F tox = lowers viability of Ba/F3 cells expressing EpoR and JAK2V617F; inhibition, % at 5.6 µM; 1.1% of 220,000 active; ATP luminescence;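 active means inhibition above the campaign mean plus 3 SD over all tested compounds, cut at about 24% in these data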;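 further: cytokine-independent growth of Ba/F3 cells driven by EpoR plus mutant JAK2; 0% = DMSO-treated cells and 100% = JAK inhibitor I control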
MT stabilize HCS = microtubule stabilization, imaging screen; HeLa tubulin immunostaining HCS, 24 h; share of cells brighter than vehicle mean+2SD; 0.83% of 200,000 active; AID 2205; % tubulin-high responders, % at 10 µM;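 active means plate Z-score above 3 for both tubulin-high and condensed-nucleus cell shares, with cell loss under 80%, at 10 µM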;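 further: anti alpha tubulin signal scored within the nucleus-defined area of each cell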
* = called active by the depositor; ? = inconclusive; . = not tested or not shown.

SMILES	BaF3 tox	KLF5 inh	b-catenin transl	IEC-6 cytotox	Ba/F3 V617F tox	MT stabilize HCS
CC1=CC(C)(C)N2C(=O)C3(N=C(N)NC(Nc4ccccc4)=N3)c3cc(C)cc1c32 (configuration not stated)	42.0*	-8.2	0.7	13.8	44.3*	2.8
CCc1ccc2nc(NC(=O)Cn3cnc4ccccc4c3=O)sc2c1	39.3*	-24.2	-0.2	2.0	33.1*	1.3
Cc1[nH]nc2c1C(c1ccccn1)N(c1ccc(Br)cc1)C2=O (configuration not stated)	95.5*	-2.9	-4.5	-0.9	-1.7	1.6
COc1ccc(N(CC(=O)Nc2ccc(C)cc2C)S(=O)(=O)c2c(C)n[nH]c2C)cc1	.	-10.0	.	-1.7	.	.
CC(=O)c1c(C)n(-c2ccccc2Br)c2ccc(O)cc12	.	-9.4	.	3.2	.	.
COc1ccc(NC(=O)c2ccc(NS(=O)(=O)c3c(C)noc3C)cc2)cc1OC	96.5*	-23.3	-0.8	-13.4	-0.4	1.1
S=C1NC2=C(CCC/C2=C\c2ccccc2)C(c2ccccc2)N1 (configuration not stated)	5.5	-12.9	-0.6	1.5	-0.3	1.2
COc1c(OC2OC(C(=O)O)C(O)C(O)C2O)cc(O)c2c(=O)cc(-c3ccccc3)oc12 (configuration not stated)	28.6*	-6.7	.	-1.2	18.6	3.3
CC(=O)Nc1ccc(NS(=O)(=O)c2ccc(-c3cnc(C4CC4)o3)cc2)cc1	.	-13.2	.	4.9	.	.
O=C1CC(c2cccc([N+](=O)[O-])c2)c2cc3c(cc2N1)CCC3 (configuration not stated)	8.2	-18.6	0.2	3.1	1.6	25.9*
CCc1cc(-c2n[nH]c(C)c2-c2nc3ccccc3n2C)c(O)cc1O	1.5	-10.8	21.2	-0.8	-2.1	13.9*
CCOCc1c(C(=O)NC2=Nc3ccccc3NC(CC)=C2C(=O)OCC)oc2ccccc12	5.2	-7.4	-1.2	5.3	3.2	20.2*
CN(C)c1cc[n+](CC(=O)c2ccc(Br)cc2)cc1	55.9*	-5.0	0.4	-3.1	50.6*	3.1
Cc1ccc(C#CC[N+]2(C)CCCCC2)cc1	57.4*	-44.8	1.6	3.7	54.2*	.
O=[N+]([O-])c1ccc2c(c1N1CCCCC1)=NC1(CCCCC1)[N+]=2[O-]	0.2	-20.6	0.2	-7.4	-4.6	.
COc1ccc(C(=O)NN)cc1	-0.4	-13.2	-0.3	3.7	-2.3	.
CC(C)c1ccc(C2C3=C(COC3=O)Nc3cc4c(cc32)OCO4)cc1 (configuration not stated)	77.2*	71.8*	73.7*	90.3*	71.1*	4.7
COc1ccc(-c2nnn(CC(=O)N(CCCO)C(C(=O)NC3CCCC3)c3ccc(F)cc3)n2)cc1 (configuration not stated)	4.9	-14.8	-3.6	1.0	-0.4	2.8
O=C(Nc1cccnc1)c1ccc(COc2ccccc2Br)o1	5.2	-13.4	.	-1.6	-1.5	25.6*
COc1cccc2c1C(=O)c1c(O)c3c(c(O)c1C2=O)C[C@@](O)(C(=O)CO)C[C@@H]3O[C@H]1C[C@H](N)[C@H](O)[C@H](C)O1	101.0*	42.2	?	93.8*	101.8*	80.9
Cc1cccc(-c2noc(-c3ccccc3C(=O)NCc3ccco3)n2)c1	-4.2	-98.0	-0.5	4.5	5.3	.
Cc1ccc(-c2c[n+](CC(=O)c3ccc(Br)cc3)c3n2CCCCC3)cc1	69.4*	-8.5	-2.5	3.4	77.3*	4.8
CCOC(=O)c1cccc(N2C(N)=NC(N)=NC2(C)C)c1	96.1*	8.8	-0.1	-0.8	73.2*	5.6
COc1cccc(-c2nc(-c3ccccc3)nc(N3CCN(C)CC3)c2C#N)c1	2.3	-35.9	50.5*	-1.4	-1.2	18.6*
Cn1c(-c2ccc(F)cc2)cnc1NCc1cccc(F)c1	-2.3	-20.1	38.1	10.8	-1.5	14.5*
SMILES	BaF3 tox	KLF5 inh	b-catenin transl	IEC-6 cytotox	Ba/F3 V617F tox	MT stabilize HCS
CN(Cc1ccccc1)C(=O)CN1C(=O)NC(C)(c2ccc(Cl)cc2)C1=O (configuration not stated)	.	4.5	.	-2.1	.	.
COCCC(=O)N1CCCC(CNS(=O)(=O)c2ccc(OC)cc2)C1 (configuration not stated)	89.7*	4.6	-0.1	7.0	0.6	2.3
CCOC(=O)c1c2ccc(OCC(=O)N/N=C/c3ccccc3C(F)(F)F)cc2n2ccccc12	1.1	4.0	-6.8	0.5	0.0	33.0*
CC(=O)NC(c1ccc(C)cc1)c1cc([N+](=O)[O-])c2cccnc2c1O (configuration not stated)	6.7	-37.1	0.1	-4.2	-3.1	1.2
COc1cc(/C=C/c2ccc3cccc(O)c3n2)cc(Br)c1OC	.	-62.8	.	-0.9	.	.
Cc1nc(SCC(C)C)[nH]c(=O)c1Cc1ccccc1	8.1	-3.6	-2.8	-2.0	2.2	1.7
Cc1ccc(/C=C2/NC(=O)N(Cc3ccccc3)C2=O)s1	-0.5	-32.7	1.5	3.7	-3.9	2.0
CC(C)CC1(C)NC(=O)N(CC(=O)Nc2ccc3c(c2)CCC3)C1=O (configuration not stated)	6.4	14.6	-2.8	-1.1	0.7	1.9
CC(=O)c1c(N2CCCCC2)nc(=S)n(-c2ccccc2)c1C	41.5*	-11.8	-9.6	-1.4	22.7	2.6
Fc1ccccc1COc1ccc2ccccc2c1CNc1nn[nH]n1	3.6	-23.7	-4.3	-2.4	-2.4	18.4*
CCn1c(-c2cc3c(C(F)(F)F)nn(C)c3s2)n[nH]c1=S	9.0	-61.1	2.6	2.6	3.4	2.8
CSC(=NCc1ccco1)NC#N	1.2	-39.3	-0.3	-0.3	2.1	.
Cc1ccc(NC2=CC(=O)CC(c3ccccc3)C2)cc1 (configuration not stated)	9.9	7.5	9.7	12.7	6.0	19.8*
Fc1ccccc1/C=N/NC(=S)Nc1ccc(Cl)cc1Cl	10.2	5.8	?	3.3	4.5	16.7*
CC1=C(C(=O)Nc2ccccc2)C(c2cccnc2)n2ncnc2N1 (configuration not stated)	0.8	-4.7	1.2	9.6	7.1	1.6
O=C1NC(=Nc2ccccc2)S/C1=C\c1cccn1-c1ccccc1	2.5	-7.3	9.5	2.5	-3.4	20.5*
COc1ccc2c(Cn3cnc4cc([N+](=O)[O-])ccc4c3=O)cc(=O)oc2c1	-0.2	0.8	1.7	-1.3	-1.9	.
C=C1C(=O)C=C2CN(C(=O)c3ccccc3)[C@@](Cc3ccc(F)cc3)(C(=O)OC)[C@@H]12	91.8*	-5.8	0.2	27.3*	96.8*	26.6
CCOc1cccc(/C=N/NC(=O)c2cccnc2)c1O	.	94.3*	.	11.0	.	.
CCC(=O)Nc1c(OC(=O)CC)ccc2c(C)cc(=O)oc12	2.4	11.2	-1.8	-3.6	-3.9	5.9
COc1ccc(C(=O)Oc2cccc(/C=N/NC(N)=S)c2)cc1	5.5	-26.4	.	-0.6	-1.5	3.0
O=C(NCc1ccc(N2CCCC2=O)cc1)c1ccc(F)cc1	5.9	-18.6	-2.5	4.5	3.5	9.4*
CCN1CCN(c2c(C=O)c(Cl)nc3ccc(OC)cc23)CC1	.	-18.5	.	-3.5	.	.
Cc1ccc(C2/C(=C(\O)c3ccc4c(c3)OCCO4)C(=O)C(=O)N2CC2CCCO2)cc1 (configuration not stated)	.	-15.8	.	9.5	.	.
CCOc1ccc(Cl)cc1S(=O)(=O)n1cnc2ccccc21	5.9	-19.7	.	7.8	-0.2	24.2*
COc1cc(C2C3=C(CCCC3=O)Nc3ccc4ncccc4c32)ccc1O (configuration not stated)	13.8	34.7	0.3	16.3	7.5	33.1*
CCCCCn1c(=N)n(CC(O)COc2ccccc2OC)c2ccccc21 (configuration not stated)	27.5*	11.0	-2.4	8.2	17.7	2.8
O=C(NN1CC(C(=O)OCc2ccc(Br)cc2)CC1=O)c1ccccc1 (configuration not stated)	.	-5.4	.	-4.1	.	.

Screening data from PubChem BioAssay.
